{"source": "paper PMC6607903", "about": "(Clinical cancer research : an official journal of the …, 2015)", "key": {"[1]": {"details": "monotherapy; cited from earlier work"}, "[2]": {"assay": "Plasma pharmacokinetics of CUDC-101 and metabolite in patients", "assay_type": "in vivo, human", "details": "for AUC(0-t) / Cmax / Tmax / Vd / clearance / half-life: human, iv"}, "EGFR": {"system": "EGFR", "assay": "IHC of phosphorylated EGFR in paired tumor biopsies", "assay_type": "in vivo, human", "details": "2 pairs, 275 mg/m^2", "how_it_was_run": "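Post-dose tumour biopsies were taken 60±30 min after the end of a 1-h IV infusion of test compound on day −5 or −3, and paired with pre-treatment archival tumour. Staining was done on 5-μm paraffin sections. Antigen retrieval used 10mM Tris, 1mM EDTA, 0.05% Tween 20, pH 9.0, at 95°C for 10 min then 90°C for 5 min. Primary antibody was anti-pEGFR Y1068.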"}, "locally advanced HNSCC": {"system": "locally advanced HNSCC", "assay": "Response evaluation", "assay_type": "in vivo, human", "how_it_was_run": "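Test compound was infused IV over 1 h, Mon/Wed/Fri, for one week before radiation and then through weeks 1–7. Cisplatin 100 mg/m2 was given on days 2, 23 and 44 (adjustable to 40 mg/m2/week), never on the same day. IMRT delivered 70 Gy in 2 Gy daily fractions to gross disease and 56 Gy in 1.6 Gy fractions to the elective neck. Response was scored by RECIST 1.1 plus site-investigator overall assessment from imaging, PET/CT 12 weeks post-therapy, examination and histology.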"}, "Akt": {"system": "Akt", "details": "compared with erlotinib or SAHA alone; cited from earlier work"}, "[3]": {"assay_type": "in vivo"}, "[4]": {"system": "HPV-negative head and neck cancer cell lines", "details": "cited from earlier work"}}}
{"smiles": "C#Cc1cccc(Nc2ncnc3cc(OC)c(OCCCCCCC(=O)NO)cc23)c1", "note": "[CUDC-101, 7-(4-(3-ethylnylphenylamino)-7-methoxyquinazolin-6-yloxy)-N-hydroxyheptanamide]", "values": [{"measurement": "MTD as a single agent", "setting": "[1]", "value": 275, "unit": "mg/m^2"}, {"measurement": "Dose dependent increase in exposure or peak concentration", "setting": "[2]; 225 vs 275 mg/m^2", "value": "no clear dose dependent increase"}, {"measurement": "Accumulation with this dosing regimen", "setting": "[2]; IV 3 times per week, days −7 to 43", "value": "low probability of accumulation"}, {"measurement": "AUC(0-t)", "setting": "[2]; plasma, 225 mg/m2", "value": 9920, "unit": "ng·h/mL"}, {"measurement": "Cmax", "setting": "[2]; plasma, 225 mg/m2", "value": 13100, "unit": "ng/mL"}, {"measurement": "Tmax", "setting": "[2]; plasma, 225 mg/m2", "value": 0.542, "unit": "h"}, {"measurement": "Vd", "setting": "[2]; plasma, 225 mg/m2", "value": 26.6, "unit": "L"}, {"measurement": "clearance", "setting": "[2]; plasma, 225 mg/m2", "value": 938, "unit": "mL/min"}, {"measurement": "half-life", "setting": "[2]; plasma, 225 mg/m2", "value": 2.83, "unit": "h"}, {"measurement": "AUC(0-t)", "setting": "[2]; plasma, 225 mg/m^2", "value": 7110, "unit": "ng·h/mL"}, {"measurement": "Cmax", "setting": "[2]; plasma, 225 mg/m^2", "value": 8890, "unit": "ng/mL"}, {"measurement": "Tmax", "setting": "[2]; plasma, 225 mg/m^2", "value": 1.25, "unit": "h"}, {"measurement": "Vd", "setting": "[2]; plasma, 225 mg/m^2", "value": 54.4, "unit": "L"}, {"measurement": "clearance", "setting": "[2]; plasma, 225 mg/m^2", "value": 895, "unit": "mL/min"}, {"measurement": "half-life", "setting": "[2]; plasma, 225 mg/m^2", "value": 3.91, "unit": "h"}, {"measurement": "AUC(0-t)", "setting": "[2]; plasma, 275 mg/m2", "value": 8000, "unit": "ng·h/mL"}, {"measurement": "Cmax", "setting": "[2]; plasma, 275 mg/m2", "value": 7890, "unit": "ng/mL"}, {"measurement": "Tmax", "setting": "[2]; plasma, 275 mg/m2", "value": 0.5, "unit": "h"}, {"measurement": "Vd", "setting": "[2]; plasma, 275 mg/m2", "value": 42.3, "unit": "L"}, {"measurement": "clearance", "setting": "[2]; plasma, 275 mg/m2", "value": 1060, "unit": "mL/min"}, {"measurement": "half-life", "setting": "[2]; plasma, 275 mg/m2", "value": 2.88, "unit": "h"}, {"measurement": "AUC(0-t)", "setting": "[2]; plasma, 275 mg/m^2", "value": 7770, "unit": "ng·h/mL"}, {"measurement": "Cmax", "setting": "[2]; plasma, 275 mg/m^2", "value": 7820, "unit": "ng/mL"}, {"measurement": "Tmax", "setting": "[2]; plasma, 275 mg/m^2", "value": 0.742, "unit": "h"}, {"measurement": "Vd", "setting": "[2]; plasma, 275 mg/m^2", "value": 76, "unit": "L"}, {"measurement": "clearance", "setting": "[2]; plasma, 275 mg/m^2", "value": 1020, "unit": "mL/min"}, {"measurement": "half-life", "setting": "[2]; plasma, 275 mg/m^2", "value": 6.41, "unit": "h"}, {"measurement": "Peak concentrations and exposure between days −7 and 43", "setting": "[2]; plasma, IV 3 times per week", "value": "similar"}, {"measurement": "Exposure to the parent compound compared to its metabolite", "setting": "[2]; plasma, all subjects", "value": "greater in all subjects"}, {"measurement": "Phosphorylation of EGFR (Y1068 and Y1173) in tumor biopsies", "setting": "EGFR", "value": "trend of EGFR inhibition"}, {"measurement": "Post-treatment clinical assessment: stable, patients (%)", "setting": "locally advanced HNSCC; 11 patients, combination with cisplatin and radiation", "value": "4 (37%)"}, {"measurement": "Patients progression free", "setting": "locally advanced HNSCC; median of 1.47 (0.68 – 2.3) years of follow-up", "value": 90, "unit": "%"}, {"measurement": "Phosphorylation of Akt", "setting": "Akt", "value": "reduced phosphorylation of Akt"}, {"measurement": "Single adverse event (discontinuation) at dose level 1", "setting": "[3]; human, in vivo, 1 week", "value": "grade 2 joint pain and myalgia"}, {"measurement": "Patients who experienced a serious adverse event (SAE)", "setting": "[3]; human, in vivo, 8 weeks", "value": 7}, {"measurement": "Patients who experienced at least one AE", "setting": "[3]; in vivo", "value": "All patients"}, {"measurement": "Patients with an SAE considered related to any agent", "setting": "[3]; in vivo", "value": "Five"}, {"measurement": "Activity in HPV-negative head and neck cancer cell lines", "setting": "[4]", "value": "has activity"}]}
{"smiles": "N.N.[Cl][Pt][Cl]", "note": "[Cisplatin, reference compound]", "values": [{"measurement": "SAE: Failure to thrive", "setting": "[3]; Dose Level 1, 225 mg/m^2 CUDC-101, agent Cisplatin/Radiation", "value": "1 (25%)"}]}
